GAA850 FXN act = increases GAA850 frataxin promoter reporter activity. HEK293 lucGAA850 FXN promoter luciferase reporter, 24 h; percent of 10 µM SAHA response. activation, % at 6 µM. 0.56% of 360,000 active;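 active = activation above the average of all compounds screened plus 3 SD, cutoff fixed separately per campaign, cut at about 7.5% in these data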;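 also: 0% = DMSO wells and 100% = 10 µM SAHA wells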
HIF act = HIF pathway transcriptional activation. U2OS HRE-luciferase reporter, luminescence; normalized: DMSO 0%, desferrioxamine 100%. activation, % at 7.5 µM (by protocol). AID 1910. 0.32% of 300,000 active;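 active = mean activation of at least 10% of the iron chelator positive control signal, with at least half of replicates also reaching 10%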
ABCB6 inh 2 = inhibitors of human ABC transporter ABCB6; Q9NP58; K562-ABCB6 porphyrin accumulation, flow cytometry, 1 h; hits give low values; fluorescence ratio to DMSO, % at 10 µM; 0.19% of 360,000 active; AID 602162;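 active = fluorescence ratio to DMSO below 75%, the collection mean minus 3 SD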;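 also: signal is porphyrin accumulated inside mitochondria; 100% equals median channel fluorescence of DMSO control wells; lower ratio means ABCB6 inhibition with less porphyrin fluorescence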
SR-BI DiI-HDL act = enhances SR-BI lipid uptake from DiI-HDL; CHO ldlA[mSR-BI] cells, DiI-HDL uptake fluorescence, 3 h; 100 = double the neutral-control signal; activation, % at 12.5 µM; 0.096% of 320,000 active; AID 504775;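 active = mean replicate activation of at least 60% and every replicate at or above 60%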;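 also: 0% = median plate neutral-control signal and 100% = twice that signal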
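Assay system: CHO ldlA[mSR-BI] cells, LDL receptor-null, SR-BI overexpressing; medium: Ham's F12 with 0.5% BSA, HEPES 25 mM, pH 7.4; also added: DiI-HDL 10 µg/mL; timing: 3 h uptake period with compound, 37 °C; signal: DiI fluorescence, bottom read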
AHR activator = human AHR activation; 2.5% of 320,000 active; AHR-responsive luciferase reporter cells, luminescence; activation, % at 5 µM; P35869; in the data active = activation above about 47%;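 also: 0% = vehicle wells and 100% = reference agonist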
SR-BI HDL uptake = mouse SR-BI HDL lipid transfer inhibition. ldlA[mSR-BI] CHO cells, DiI-HDL uptake fluorescence, 3 h. Q61009. AID 488896. 0.96% of 320,000 active. inhibition, % at 12.5 µM;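 active = mean replicate inhibition of at least 70% and a set share of replicates each scoring 70 or more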;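 also: 0% = median of neutral control wells and 100% = median of positive control wells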
Target sequence (Q61009 whole entry, looked up): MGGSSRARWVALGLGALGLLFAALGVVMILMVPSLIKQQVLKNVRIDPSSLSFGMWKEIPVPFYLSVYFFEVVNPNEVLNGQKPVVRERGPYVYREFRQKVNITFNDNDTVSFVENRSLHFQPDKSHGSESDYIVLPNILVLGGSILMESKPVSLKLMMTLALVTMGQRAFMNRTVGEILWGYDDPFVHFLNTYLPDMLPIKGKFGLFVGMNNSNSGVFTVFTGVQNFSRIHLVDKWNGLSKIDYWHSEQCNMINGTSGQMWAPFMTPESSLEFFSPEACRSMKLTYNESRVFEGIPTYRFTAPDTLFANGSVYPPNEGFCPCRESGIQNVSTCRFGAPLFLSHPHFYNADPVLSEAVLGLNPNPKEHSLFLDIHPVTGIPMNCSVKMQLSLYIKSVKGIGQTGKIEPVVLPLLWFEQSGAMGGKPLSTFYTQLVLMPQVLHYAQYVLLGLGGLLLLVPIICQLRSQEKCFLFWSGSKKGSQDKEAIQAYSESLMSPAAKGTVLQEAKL
Starred values were filed as active, the others as inactive; ? = inconclusive; · = not tested or not shown. Only some compounds are listed: those with a hit (about 3.9% of all), similar ones and a draw of the others.

SMILES	GAA850 FXN act	HIF act	ABCB6 inh 2	SR-BI DiI-HDL act	AHR activator	SR-BI HDL uptake
O=C(NCC1(c2ccccc2)CCOCC1)c1ccc(Br)o1	1	-1	108	17	41	-17
Cc1ccc(NN=C2c3ccccc3-c3ccccc32)cc1	-1	1	102	-30	68*	30
Cc1sc2nc(CSc3nnnn3-c3ccc(Cl)cc3)[nH]c(=O)c2c1C	1	0	128	-11	51*	11
CCCc1nc2ccccc2c(=O)n1/N=C/c1c(C)[nH]n(-c2ccc(C)cc2)c1=O	2	0	92	-14	59*	14
COc1ccccc1OCC(=O)Nc1ccc(N2CCCCC2)cc1	2	0	164	-40	3	40
COc1ccc(C)cc1NC(=O)c1nn(C)cc1Br	-1	0	100	-7	60*	7
O=C(NCc1ccccn1)c1cc(-c2ccccc2)nc2ccccc12	4	0	98	5	18	-5
Cc1ccc(C)c(NC(=O)C(OC(=O)c2cnc(C)cn2)c2ccccc2)c1 (configuration not stated)	-1	0	97	5	70*	-5
CC(=O)c1c(C)[nH]c(C(=O)COc2ccc3ccc(=O)oc3c2)c1C	-3	-55	88	-45	56*	45
COc1ccc(CCNC(=O)COc2coc(CN3c4ccccc4CC3C)cc2=O)cc1OC (configuration not stated)	-1	0	97	-85	-2	85*
O=C(COc1ccc(C(=O)c2ccccc2)cc1)NC1CCCCCC1	-1	-1	106	26	9	-26
COc1ccccc1CNCC(=O)N1CC(=O)Nc2ccccc21	2	-1	103	0	60*	0
CC(=O)Nc1ccc(N=C(C2=C(O)c3ccccc3C2=O)c2ccccc2)cc1	3	1	102	-38	64*	38
CC1Sc2ccc(S(=O)(=O)N3CCC(C(=O)NCC(C)c4ccccc4)CC3)cc2NC1=O (configuration not stated)	-4	-1	102	133*	0	-133
CC(=O)c1c(C)n(-c2ccc(C)cc2C)c2ccc(O)cc12	1	0	92	-27	1	27
CCOc1cccc(NC(=O)C2CC(=O)N(C)C(=Nc3cccc(F)c3)S2)c1 (configuration not stated)	0	0	93	-73	3	73*
COc1cccc(C(=O)Nc2ccc3c(c2)n(C)c(=O)n3C)c1	0	0	102	-17	48*	17
COC(=O)c1ccccc1NC(=O)c1cc2sccc2n1C	-2	0	96	-20	65*	20
O=C(O)CCc1nc2cc3ccccc3cc2[nH]1	-1	0	100	14	1	-14
CCN1CCN(C(=O)c2ccc(COc3cccc(Cl)c3)o2)CC1	1	0	99	-13	12	13
CC(C)(C)c1ccc(CC(=O)N2CCC2(C)C(=O)NS(=O)(=O)c2cccc(OC(F)F)c2)cc1 (configuration not stated)	0	·	97	·	·	·
CCOc1ccc(-n2c(SCC(=O)Nc3cc(OC)c([N+](=O)[O-])cc3C)nc3ccccc32)cc1	2	0	109	-82	5	82*
O=C(Nc1cccc2nsnc12)c1ccc2c(c1)OCCO2	0	3	98	-10	20	10
CCOC(=O)c1c(S(=O)(=O)NCC(=O)NCc2ccccc2)c(C)n(C)c1C	3	0	98	13	0	-13
O=C1NC2(CCCCCC2)Oc2ccccc21	1	0	99	-10	0	10
SMILES	GAA850 FXN act	HIF act	ABCB6 inh 2	SR-BI DiI-HDL act	AHR activator	SR-BI HDL uptake
Cc1ccc(C(=O)O)cc1NC(=S)NCCc1ccccc1	2	0	98	12	-1	-12
Cc1ccc(CNC(=O)C2CCCN(c3cnccn3)C2)cc1 (configuration not stated)	-1	0	98	7	58*	-7
COc1nccc(C(F)(F)F)c1C(=O)NC(=O)Nc1ccccc1	0	140*	98	-1	-1	1
O=C(O)COc1ccccc1/C=N/NC(=O)COc1ccc(-c2ccccc2)cc1	-1	0	96	22	68*	-22
COc1cccc(/C=N/Nc2cc(-n3nc(C)cc3-c3ccccc3)ncn2)c1O	-6	52*	95	-55	12	55
Cn1c(CCNC(=O)c2ccco2)nc2cc(NC(=O)C3CCCCC3)ccc21	0	176*	?	-10	1	10
COc1ccc(CN2CCc3c([nH]c4ccccc34)C2)cc1Br	-4	7	108	-18	18	18
O=C(OCC(=O)N1CCN(c2ccccc2)CC1)c1ccccn1	2	0	100	11	-1	-11
Nn1c(SCC(=O)NCCC2=CCCCC2)nnc1-c1cccnc1	3	·	91	16	·	-16
O=c1c2[nH]c3ccccc3c2nc2n1CCS2	2	1	93	-3	57*	3
COc1ccc(-c2csc(NC(=O)CSc3nc(C)cs3)n2)cc1	7	2	97	-20	10	20
COc1ccccc1N=Nc1ccc(O)c2ncccc12	1	11*	97	-22	51*	22
CC(O)CN(C)CC/C=C1/c2ccccc2CSc2ccccc21 (configuration not stated)	1	0	104	2	-2	-2
COc1ccc2nc3cc([N+](=O)[O-])ccc3c(NNc3ccc([N+](=O)[O-])cc3)c2c1	2	·	96	-121	·	121*
Cc1ccc(-c2[nH]c3cc(C(N)=O)ccc3c(=O)c2O)cc1	0	2	102	4	66*	-4
C/C(=N/N=C(/C)c1cccs1)c1cccs1	6	-25	90	5	36	-5
COc1cccc(Nc2nc(-c3sc(NC(=O)CC(C)C)nc3C)cs2)c1	-1	-1	97	-86	51*	86*
CC1CCN(CCCn2c(=S)[nH]c3ccc(N4CCOCC4)cc3c2=O)CC1	1	0	93	7	12	-7
Nc1sc(-c2ccccc2)n[n+]1Cc1cccc2cccnc12	1	2	94	·	85*	·
CC=CCn1c(SCc2ccccc2)nc2c1c(=O)[nH]c(=O)n2C	2	·	99	·	·	·
COc1cc(C(=O)NCCOc2ccc(Cl)cc2)ccc1OCc1c(C)noc1C	-2	·	101	-84	-1	84*
CN(C)/C=N/c1nc2ccc3c(c2s1)CCCC3	6	3	101	-2	63*	2
COc1cccc(/C=N/Nc2nc3ccccc3n3cnnc23)c1O	5	2	95	14	-5	-14
